# In ChEMBL document CHEMBL3739379, “Anti-Candida activity and cytotoxicity of a large library of new N-substituted-1,3-thiazolidin-4-one derivatives” (Eur J Med Chem, 2016):
# Experiments:
# Staphylococcus aureus = experiment: Antibacterial activity against Staphylococcus aureus after 18 to 22 hrs by broth microdilution method; format: functional
# Method in brief: (§1)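 Broth microdilution per NCCLS in Mueller-Hinton II broth; isolates subcultured for purity. Compounds dissolved in DMSO, serial dilutions 256 to 0.5 µg/mL; inoculum 10^5/mL. Controls: organism without compound, medium only. Incubation 18 to 22 h at 35 °C. MIC is the lowest concentration giving complete growth inhibition, read by unaided eye.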
# Staphylococcus warneri = experiment: Antibacterial activity against Staphylococcus warneri after 18 to 22 hrs by broth microdilution method; format: functional; method in brief: as §1
# Enterococcus faecalis = experiment: Antibacterial activity against […] faecalis after 18 to 22 hrs by broth microdilution method; format: functional; method in brief: as §1
# [1] = tested on: Staphylococcus haemolyticus; experiment: Antibacterial activity against Staphylococcus haemolyticus after 18 to 22 hrs by broth microdilution method; format: functional; method in brief: as §1
# Escherichia coli = experiment: Antibacterial activity against Escherichia coli at after 18 to 22 hrs by broth microdilution method; format: functional; method in brief: as §1
# Proteus mirabilis = experiment: Antibacterial activity against Proteus mirabilis after 18 to 22 hrs by broth microdilution method; format: functional; method in brief: as §1
# Enterobacter sp. = experiment: Antibacterial activity against Enterobacter sp. after 18 to 22 hrs by broth microdilution method; format: functional; method in brief: as §1
# Klebsiella oxytoca = experiment: Antibacterial activity against Klebsiella oxytoca after 18 to 22 hrs by broth microdilution method; format: functional; method in brief: as §1
# Candida albicans = experiment: Antifungal activity against Candida albicans clinical isolate after 24 hrs by sabouraud dextrose broth based microdilution method; format: functional
# Method in brief: (§2)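 Clinical isolates identified by conventional methods and subcultured for purity. Broth microdilution per NCCLS in Sabouraud dextrose broth; compounds dissolved in DMSO and serially diluted; inoculum 10^3/mL. Controls: fungi without compound, medium only. Incubated 24 h at 37 °C. MIC is the lowest concentration with complete growth inhibition by unaided eye. Values are geometric means over isolates per species.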
# Nakaseomyces glabratus = experiment: Antifungal activity against Candida glabrata clinical isolate after 24 hrs by sabouraud dextrose broth based microdilution method; format: functional; method in brief: as §2
# Candida tropicalis = experiment: Antifungal activity against Candida tropicalis clinical isolate after 24 hrs by sabouraud dextrose broth based microdilution method; format: functional; method in brief: as §2
# Pichia kudriavzevii = experiment: Antifungal activity against Candida krusei clinical isolate after 24 hrs by sabouraud dextrose broth based microdilution method; format: functional; method in brief: as §2
# Candida parapsilosis = experiment: Antifungal activity against Candida parapsilosis clinical isolate after 24 hrs by sabouraud dextrose broth based microdilution method; format: functional; settings: Lodderomyces parapsilosis; method in brief: as §2
# [Candida] sake = Antifungal activity against Candida sake clinical isolate after 24 hrs by sabouraud dextrose broth based microdilution method; format: functional; settings: Fermentozyma sake; method in brief: as §2
# [2] = Cytotoxicity against human Hep2 cells assessed as cell survival at 100 ug/ml after 24 hrs by trypan blue exclusion test (reference value: 87 to 94%); format: cell-based, HEp-2; settings: read-out: Survival
# [3] = Cytotoxicity against human Hep2 cells assessed as cell survival at 50 ug/ml after 24 hrs by trypan blue exclusion test (reference value: 87 to 94%); format: cell-based, HEp-2; settings: read-out: Survival
# [4] = Cytotoxicity against human Hep2 cells assessed as cell survival at 5 ug/ml after 24 hrs by trypan blue exclusion test (reference value: 87 to 94%); format: cell-based, HEp-2; settings: read-out: Survival
# [5] = Cytotoxicity against human Hep2 cells assessed as cell survival at 0.5 ug/ml after 24 hrs by trypan blue exclusion test (reference value: 87 to 94%); format: cell-based, HEp-2; settings: read-out: Survival
# [6] = Cytotoxicity against human Hep2 cells assessed as cell survival at 0.05 ug/ml after 24 hrs by trypan blue exclusion test (reference value: 87 to 94%); format: cell-based, HEp-2; settings: read-out: Survival
# [7] = Cytotoxicity against human Hep2 cells assessed as cell survival after 24 hrs by trypan blue exclusion method; format: cell-based, HEp-2
# Method in brief: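 Hep2 cells grown in DMEM with 10% FBS and 1% streptomycin-penicillin at 37 °C, 5% CO2, used at 60-70% confluency. Seeded at 1 x 10^5/mL and exposed 24 h to five concentrations (0.05-100 µg/mL), DMSO ≤0.5%. Controls: medium alone, DMSO, 1 mM nitroprusside. Cells scraped, recovered 30 min, stained 1:1 with 0.4% Trypan blue, counted by two operators. Means of ≥3 independent experiments.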
MIC (Staphylococcus aureus) [µg/mL],MIC (Staphylococcus warneri) [µg/mL],MIC (Enterococcus faecalis) [µg/mL],MIC (Escherichia coli) [µg/mL],MIC (Proteus mirabilis) [µg/mL],MIC (Enterobacter sp.) [µg/mL],MIC (Klebsiella oxytoca) [µg/mL],MIC (Candida albicans) [µg/mL],MIC (Nakaseomyces glabratus) [µg/mL],MIC (Candida tropicalis) [µg/mL],MIC (Pichia kudriavzevii) [µg/mL],MIC (Candida parapsilosis) [µg/mL],MIC ([Candida] sake) [µg/mL],SMILES,MIC [1] [µg/mL],"viability at 24 h, 100 ug/ml [2] [%]","viability at 24 h, 50 ug/ml [3] [%]","viability at 24 h, 5 ug/ml [4] [%]","viability at 24 h, 0.5 ug/ml [5] [%]","viability at 24 h, 0.05 ug/ml [6] [%]",CC50 at 24 h [7] [µg/mL]
> 256,> 256,> 256,> 256,> 256,> 256,> 256,256,16,256,16,16,16,C/C(=N\N=C1/SCC(=O)N1CN1C(=O)c2ccccc2C1=O)C1CCCCC1,> 256,–,–,–,–,–,–
> 256,> 256,> 256,> 256,> 256,> 256,> 256,2,32,2,32,4,4,C/C(=N\N=C1/SCC(=O)N1CN1C(=O)c2ccccc2C1=O)c1ccccn1,> 256,–,–,–,–,–,–
> 256,> 256,> 256,> 256,> 256,> 256,> 256,2,8,8,8,8,8,C/C(=N\N=C1/SCC(=O)N1CN1C(=O)c2ccccc2C1=O)c1ccccc1,> 256,–,–,–,–,–,–
> 256,> 256,> 256,> 256,> 256,> 256,> 256,4,16,32,16,4,16,O=C1c2ccccc2C(=O)N1CN1C(=O)CS/C1=N\N=C1CCCCCC1,> 256,–,–,–,–,–,–
> 256,> 256,> 256,> 256,> 256,> 256,> 256,256,16,128,128,128,128,O=C1c2ccccc2C(=O)N1CN1C(=O)CS/C1=N\N=C\c1cccc2ccccc12,> 256,–,–,–,–,–,–
> 256,> 256,> 256,> 256,> 256,> 256,> 256,256,8,16,8,16,32,O=C1c2ccccc2C(=O)N1CN1C(=O)CS/C1=N\N=C\c1cccnc1,> 256,–,–,–,–,–,–
> 256,> 256,> 256,> 256,> 256,> 256,> 256,256,16,128,256,256,256,C/C(=N\N=C1/SCC(=O)N1CN1C(=O)c2ccccc2C1=O)c1ccco1,> 256,–,–,–,–,–,–
> 256,> 256,> 256,> 256,> 256,> 256,> 256,4,32,8,4,4,4,O=C1c2ccccc2C(=O)N1CN1C(=O)CS/C1=N\N=C1CCCCCCC1,> 256,–,–,–,–,–,–
> 256,> 256,> 256,> 256,> 256,> 256,> 256,2,8,8,4,2,2,O=C1c2ccccc2C(=O)N1CN1C(=O)CS/C1=N\N=C\c1ccco1,> 256,–,–,–,–,–,–
> 256,> 256,> 256,> 256,> 256,> 256,> 256,4,32,2,4,4,8,C/C(=N\N=C1/SCC(=O)N1CN1C(=O)c2ccccc2C1=O)c1cccs1,> 256,–,–,–,–,–,–
> 256,> 256,> 256,> 256,> 256,> 256,> 256,2,32,8,8,8,4,CC1CCC(=N/N=C2\SCC(=O)N2CN2C(=O)c3ccccc3C2=O)CC1 (stereo not drawn),> 256,–,–,–,–,–,–
> 256,> 256,> 256,> 256,> 256,> 256,> 256,8,8,8,32,128,128,O=C1c2ccccc2C(=O)N1CN1C(=O)CS/C1=N\N=C\c1ccc2c(c1)OCO2,> 256,–,–,–,–,–,–

SMILES,MIC (Staphylococcus aureus) [µg/mL],MIC (Staphylococcus warneri) [µg/mL],MIC (Enterococcus faecalis) [µg/mL],MIC (Escherichia coli) [µg/mL],MIC (Proteus mirabilis) [µg/mL],MIC (Enterobacter sp.) [µg/mL],MIC (Klebsiella oxytoca) [µg/mL],MIC (Candida albicans) [µg/mL],MIC (Nakaseomyces glabratus) [µg/mL],MIC (Candida tropicalis) [µg/mL],MIC (Pichia kudriavzevii) [µg/mL],MIC (Candida parapsilosis) [µg/mL],MIC ([Candida] sake) [µg/mL],MIC [1] [µg/mL],"viability at 24 h, 100 ug/ml [2] [%]","viability at 24 h, 50 ug/ml [3] [%]","viability at 24 h, 5 ug/ml [4] [%]","viability at 24 h, 0.5 ug/ml [5] [%]","viability at 24 h, 0.05 ug/ml [6] [%]",CC50 at 24 h [7] [µg/mL]
CCCCC/C(C)=N/N=C1\SCC(=O)N1Cc1ccc([N+](=O)[O-])cc1,> 256,> 256,> 256,> 256,> 256,> 256,> 256,4,1,64,2,2,2,> 256,0,0,87,93.5,95.4,35
O=C1CS/C(=N\N=C2CCCC2)N1Cc1ccc([N+](=O)[O-])cc1,> 256,> 256,> 256,> 256,> 256,> 256,> 256,2,16,1,8,16,16,> 256,0,0,51,88,95,28
CC(C)=N/N=C1\SCC(=O)N1CN1C(=O)c2ccccc2C1=O,> 256,> 256,> 256,> 256,> 256,> 256,> 256,4,1,1,2,2,2,> 256,0,0,61,73,86,22
C/C(CC(C)C)=N\N=C1/SCC(=O)N1Cc1ccc([N+](=O)[O-])cc1,> 256,> 256,> 256,> 256,> 256,> 256,> 256,1,1,32,2,2,4,> 256,0,0,82,92.5,93,32
